Assay results collected from several papers.
Each line is one published result; the experiments were not run side by side.

N=c1c2c(-c3ccccc3)c(-c3ccccc3)n(Cc3ccccc3)c2ncn1[C@H]1CC[C@H](O)CC1
half-life (metabolic stability; mouse, liver microsomes; 1 µM): > 2 h

O=C(Nc1cccnn1)N1CCN([C@@H]2CCOc3cc(C(F)(F)F)ccc32)CC1
concentration (male Sprague-Dawley rat, plasma; oral, 1 mg/kg, 1 h): 125 ng/mL

CC(C)(C)[C@H](NC(=O)[C@H](CCONC(=N)N)NC(=O)Cc1ccc(CNC(=N)N)cc1)C(=O)N[C@@H](CCONC(=N)N)C(=O)NCc1ccc(C(=N)N)cc1
C0 (male Sprague-Dawley rat, plasma; intravenous, 1 mg/kg): 2080 ng/mL

Cl.Cl.O=C(CCN1CCCCC1)c1ccc(-c2ccc(C(=O)CCN3CCCCC3)cc2)cc1
half-life (Sprague-Dawley rat, plasma; oral, 100 mg/kg): 8.23 h

C[C@H](Cn1cnc2c(N)ncnc21)OCP(=O)(O)OCCCOCCCCCCCCCCCCCC#CC(F)(F)F.N
half-life (metabolic stability; CD-1 mouse, liver microsomes; 3 µM, pH 7.4): > 2 h

N#C[C@@H]1CC(F)(F)CN1C(=O)CNC(=O)c1ccnc2ccc(OCCCN3CCN(C(=O)CN4CCN(CC(=O)[O-])CCN(CC(=O)[O-])CC4)CC3)cc12.[18F-].[Al+3]
tracer uptake (rat, stomach; intravenous, 2 h): 1.05 %ID/g

Cc1ncc(C)n2nc(/C=C/c3nc(N4CCCC4)cc(N4CCOCC4)n3)nc12
concentration (male Fischer 344 rat, plasma; oral, 0.3 mg/kg, 1 h): 50 ng/mL

C[C@H](Cn1cnc2c(N)ncnc21)OCP(=O)(O)OCCCOCCCCCCCCCCCCC#C[Si](C)(C)C.N
half-life (metabolic stability; CD-1 mouse, liver microsomes; 3 µM, pH 7.4): > 2 h

Cc1cc(C)nc(Nc2ncc(C(=O)NCCc3c(C)[nH]c4ccccc34)cn2)c1
half-life (metabolic stability; mouse, liver microsomes; 1 µM): 0.0783 h
